# Compound activity from PubChem BioAssay.
# Myeloid diff MLP: myeloid differentiation induction; ER-HoxA9 myeloid progenitors, lysozyme-GFP differentiation, flow cytometry; calls only at 10 µM; actives 1% (n = 360,000); AID 624256;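 active = normalized GFP-positive differentiation at or above the plate's own cutoff, the solvent-only control mean plus 3 SD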;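 note: cells exposed to compound for four days before flow analysis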
# HNF4A DNA FP: change in binding of human HNF4 alpha to DNA. HNF4a-FITC DNA binding, fluorescence polarization, 1 h. actives 0.3% (n = 360,000). P41235. AID 1224865. activity change, % at 10 µM; in the data active = activity change above about 30%, passing the limit was not always enough
# Exocytosis inh: lytic granule exocytosis inhibition. TALL-104 LAMP-1 surface exposure, flow cytometry; cells stimulated with thapsigargin and PMA. inhibition, % at 10 µM. actives 0.66% (n = 360,000). AID 651702;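 active = inhibition above about 55%, limit read from the data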
# CSN deneddyl inh: inhibitors of human CSN-mediated cullin deneddylation. actives 0.38% (n = 360,000). AID 651999. Q92905. Purified CSN, SCF-Nedd8-OG deneddylation, fluorescence polarization. inhibition, % at 12.5 µM;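 active = pattern-corrected inhibition above about 35%, with an unprinted fluorescence ratio check between 0.5 and 1.5, limit read from the data, passing the limit was not always enough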
# Target sequence (Q92905 whole entry, looked up, one chain of several): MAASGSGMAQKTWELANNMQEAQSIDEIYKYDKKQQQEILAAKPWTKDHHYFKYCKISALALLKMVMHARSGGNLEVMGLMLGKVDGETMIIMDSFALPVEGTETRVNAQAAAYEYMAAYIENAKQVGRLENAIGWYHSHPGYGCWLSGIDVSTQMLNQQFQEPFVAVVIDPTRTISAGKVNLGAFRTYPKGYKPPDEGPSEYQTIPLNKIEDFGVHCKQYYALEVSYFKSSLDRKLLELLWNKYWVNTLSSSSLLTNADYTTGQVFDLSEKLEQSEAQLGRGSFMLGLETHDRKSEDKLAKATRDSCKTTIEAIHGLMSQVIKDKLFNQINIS
#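 assay system = purified human Csn5 enzyme expressed in HEK293T cells | amount = 0.24 nM enzyme | buffer or medium = Tris/NaCl/DTT buffer, pH 7.5 | reagent = 10 nM SCFSkp2-Nedd8OG | compound = one concentration, 12.5 µM, 0.25% DMSO | times = 90 min reaction at room temperature | signal = FP | read-out basis = % inhibition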
# Myeloid diff: promotes myeloid progenitor differentiation. actives 2% (n = 2,300). calls only. ER-HoxA9 myeloid progenitors, GFP/Mac1 double-positive flow. shares compounds with Myeloid diff MLP;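 active = share of green or green-and-red cells above 9 and 9% in run 1 or 4 and 3% in run 2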
# GFP autofluor: counter-screen for myeloid differentiation promoters: compound fluorescence. fluorescence response, % (concentration not given with the values). ER-HoxA9 myeloid progenitors, no estrogen, GFP autofluorescence flow cytometry; vehicle wells 0%, positive control 100%. actives 7.4% (n = 2,300). shares compounds with Myeloid diff MLP;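 active = over 5% cells positive for green fluorescent reporter, or over 2% positive for both it and APC stain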
# Hits are given with their value; – = inactive; · = no result shown; + = active, no number. An excerpt weighted towards active compounds, which were near 2.2% of everything screened.
SMILES,Myeloid diff MLP,HNF4A DNA FP,Exocytosis inh,CSN deneddyl inh,Myeloid diff,GFP autofluor
NC(=O)c1ccsc1NC(=O)CCS(=O)(=O)c1ccc(F)cc1,+,–,–,–,–,–
O=C(O)COc1ccc(/C=C/c2ccc3cccc([N+](=O)[O-])c3n2)cc1,–,–,–,–,·,·
C#CCOCCOCCOCCNc1nc(N2CCOCC2)nc(N2CCN(C(=O)CCCCCCCCCCNC(=O)[C@H]([C@@H](C)CC)n3cc(CCCCN=C(N)N)nn3)CC2)n1,–,–,–,–,·,·
CC(C)N(C(=O)COC(=O)c1cccc(N(C)C)c1)c1ccccc1,–,–,–,–,·,·
Cc1ccc(C)c(-c2csc(NC(=O)C3=COCCO3)n2)c1,–,–,–,–,–,–
CC1(C)O[C@@H]2C[C@H]3[C@@H]4C[C@H](F)C5=CC(=O)CC[C@]5(C)[C@H]4[C@@H](O)C[C@]3(C)[C@]2(C(=O)CO)O1,–,–,–,–,–,–
COc1cc(C(=O)NCCC(=O)NCc2c(F)cc(F)cc2F)cc(OC)c1OC,–,–,–,–,–,–
O=C(NCCC1=CCCCC1)C1CC(=O)N(Cc2ccccc2)C1 (centres undefined),–,–,–,–,·,·
Cc1cc(C)n(-c2cc(N3CCN(S(=O)(=O)c4ccc(Br)cc4)CC3)ccc2[N+](=O)[O-])n1,–,–,–,–,–,–
COc1ccc(NC(=O)C2CCCN(S(=O)(=O)c3cccs3)C2)cc1OC (centres undefined),+,–,–,–,–,–
Cn1c(Cn2cnc(Cl)c2Cl)nc2ccccc21,–,–,–,–,–,–
O=c1[nH]n2c(=O)c3c([nH]c2c1N=Nc1cccc(Cl)c1)CCCC3,–,–,–,–,·,·
C#CCCC/C(=C\C(=O)N(C)[C@H](C(=O)N(C)[C@H](C(=O)N(C)[C@H](C(=O)N(C)[C@H](C(N)=O)C(C)C)C(C)C)C(C)C)C(C)C)OC,–,–,–,–,–,–
Oc1ccc(/C=C/c2ccc3ccccc3n2)cc1,+,–,–,–,–,20.3
Cc1cc(Br)c(S(=O)(=O)n2nnc3ccccc32)cc1C,–,–,–,–,–,–
Cn1ccc(C(=O)OCC(=O)c2ccccc2)n1,+,–,–,–,–,–
COc1ccc(CN(C)C(=O)C2CCN(C(=O)Nc3ccccc3)CC2)cc1,–,–,–,–,·,·
O=C(N/N=C/c1cccnc1)c1cccc(NC(=O)c2ccccc2Cl)c1,+,–,–,–,–,–
Cn1c(Cn2cnc3ccccc32)nc2ccccc21,–,–,–,–,·,·
Cc1cccc(NC(=S)N/N=C/c2ccc([N+](=O)[O-])s2)c1,–,–,–,–,–,62
CC1CCN(S(=O)(=O)c2ccc(C(C)C)cc2)CC1,+,–,–,–,–,41.2
CCCCCCC(=O)N(O)C1CC(=O)N(c2ccc(F)cc2)C1=O (centres undefined),–,–,–,–,·,·
CC(Oc1ccc(Cl)cc1Cl)C(=O)NCCCn1ccnc1 (centres undefined),+,–,–,–,–,–
C=CCOC(=O)C1=C[C@@H](c2coc3ccccc3c2=O)C[C@@H](OCCCCO)O1,–,–,–,–,–,–
COc1ccccc1OCc1ccc(C(=O)NN)cc1,–,–,–,–,–,–
SMILES,Myeloid diff MLP,HNF4A DNA FP,Exocytosis inh,CSN deneddyl inh,Myeloid diff,GFP autofluor
O=C(/C=C\Nc1ccccn1)c1ccc(Cl)cc1,+,–,–,–,–,–
CCN1C(=O)/C(=C/c2ccc(N3CCCC3)cc2)NC1=S,+,–,–,–,–,93
O=C(c1cc(-c2ccccc2Cl)nc2ccccc12)N1CCN(c2ccccn2)CC1,–,–,–,–,–,–
Cc1cc(C)nc(NC(=O)NC(=O)c2ccccc2)n1,–,–,–,–,·,·
Cc1cc(C)cc(OCC(=O)OCC(=O)Nc2cc(S(=O)(=O)N3CCOCC3)ccc2Cl)c1,–,–,–,–,·,·
COC(=O)c1sccc1NC(=O)c1csc(C)c1,+,–,–,–,–,–
CCOC(=O)c1cc(C(=O)OCC)c2cc(Br)ccc2n1,+,–,–,–,–,–
COc1cccc(CNC(=O)CN(C)S(=O)(=O)c2cnc[nH]2)c1,+,–,–,–,–,–
O=C(NCc1ccc(C(F)(F)F)cc1)C12CN(Cc3ccccc3)CC1C(c1cccc([N+](=O)[O-])c1)=NO2 (centres undefined),–,–,–,–,·,·
COc1cc(/C=C2\CC/C(=C\c3cc(OC)c(OC)c(OC)c3)C2=O)cc(OC)c1OC,+,–,–,–,–,–
CN1CCC(N(C)C(=O)c2cc(-c3ccc(F)cc3)nc3ccccc23)CC1,–,–,–,–,·,·
CCc1ccc(CN2CCC(n3nccc3NC(=O)c3cccc(F)c3)CC2)cc1,+,–,–,–,–,–
c1ccc(CCn2cccc2)nc1,–,–,–,–,·,·
CN1C(=O)N2CN(C3CCCCC3)CN3C(=O)N(C)C1C23 (centres undefined),–,–,–,–,–,–
O=C(c1ccccc1)N(CCO)Cc1cc2cc3c(cc2[nH]c1=O)OCCO3,–,–,–,–,·,·
CC(=O)NC12CC3CC(C1)CC(C(=O)Oc1ccc(N(C)S(=O)(=O)c4cc(C)ccc4C)cc1)(C3)C2,–,–,–,–,·,·
O=C(Nc1cccnc1)c1ccc([N+](=O)[O-])o1,·,–,–,–,·,·
COc1cc2cc(CCCOC(=O)c3ccc(F)cc3)oc(=O)c2cc1OC,–,–,–,–,·,·
COc1cc(-c2c(CCO)sc3ccccc23)cc(OC)c1OC,+,–,–,–,–,–
Cc1cccc(-n2c(Cc3ccccc3)nnc2SCC(=O)N2CCOCC2)c1,–,–,–,–,–,–
COc1ccccc1C(c1nnnn1Cc1ccco1)N1CCN(c2cccc(C)c2C)CC1 (centres undefined),–,–,–,–,–,–
COc1ccc(NC(=O)c2ccc([N+](=O)[O-])o2)cc1,+,–,–,–,–,–
COC(=O)c1ccc(NC(=O)Nc2ccccc2C)cc1,–,–,–,–,–,–
COc1ccc(/C(C)=N/NC(=O)CNC(=O)c2ccncc2)c(OC)c1,–,–,–,–,·,·
C#CC[N+]1(CC#Cc2ccccc2)CCOCC1,–,–,–,–,–,–
SMILES,Myeloid diff MLP,HNF4A DNA FP,Exocytosis inh,CSN deneddyl inh,Myeloid diff,GFP autofluor
CC(=O)c1ccc(N(CC(=O)NC2CCCCC2)C(=O)CNC(=O)c2ccco2)cc1,–,–,–,–,·,·
COc1cc(CC(=O)Nc2nc(-c3ccccc3)c(C(C)=O)s2)cc(OC)c1OC,–,–,–,–,·,·
Cn1cccc1/C=C1/SC(=O)N(CC(=O)N2CCCC2)C1=O,–,–,–,–,·,·
CC(C)(C)c1ccc(C(=O)NNC(=O)CCC(=O)Nc2ccccc2)cc1,+,–,–,–,–,–
COc1ccc([C@H]2C[C@@H](O)[C@H](n3cc(-c4ccc(F)cc4)nn3)CN2CC2CCCCC2)cc1,–,–,–,–,–,–
Cc1ccc(C(=O)NCCN2CCC(n3c(=O)[nH]c4ccccc43)CC2)cc1F,–,–,–,–,·,·
CCOP(=O)(OCC)/C(C#N)=C/c1ccc([N+](=O)[O-])cc1,–,–,–,–,–,–
